Screens as filed in PubChem BioAssay.
Efflux pump inh: inhibitors of Candida antifungal efflux pumps expressed in yeast; inhibition, % at 10 µM; S. cerevisiae Candida pump triplex, Nile Red efflux; 330,000 compounds, 0.44% hits;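 active means plate passing quality check with inhibition over a set limit, or well fluorescence over plate mean plus 4 SD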;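 further: Nile Red retained in pooled yeast measured as flow cytometry median fluorescence; 0% = buffer negative control and 100% = Enniatin B positive control; higher means more Nile Red kept so more efflux inhibition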
Statin myotox sup: protects C2C12 myotubes from simvastatin toxicity; 330,000 compounds, 0.78% hits; AID 602340; rescue of ATP level, % at 7.49 µM; ATP luminescence, 48 h; scaled: DMSO 0, geranylgeraniol control 100;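 active means mean ATP rescue above about 67%, or every replicate alone reaching that limit, limit read from the data, passing the limit was not always enough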;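 further: myotubes were challenged with 10 µM simvastatin during compound exposure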
SUMO Mot1 rescue: blocks SUMOylation pathway, rescuing yeast Mot1-301 growth; S. cerevisiae Mot1-301 growth rescue, ATP luminescence, 38.5C; percent above DMSO median, 100 means doubled; growth rescue, % at 18.8 µM; 320,000 compounds, 1% hits;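 active means every valid replicate shows activation above 250% relative to neutral control wells; inactive means the rest, any valid replicate at or below 250%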;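 further: OY570 slx delta 5 strain wells were the positive control but not used for scaling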
Cneo AK release: causes C. neoformans cell lysis | 360,000 compounds, 0.2% hits | adenylate kinase release luminescence, 4 h; normalised: neutral wells 0, clomiphene wells 100 | lysis activity, % at 15 µM;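 active means mean lysis activity across replicates of at least 80%, whatever share of replicates individually reach that level; inactive means mean lysis activity below 80%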
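Material – Cryptococcus neoformans yeast cells · Quantity – 5 × 10^6 yeast cells/mL · Buffer or medium – YPD medium · Compound – single dose · Timing – 4 h static compound exposure, 37 °C, read 1 h post-reagent · Signal – adenylate kinase release luminescence · Read-out basis – lysis from increased AK signal · Benchmarks – Clomiphene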
* = called active by the depositor. Shown are actives, neighbours in structure and some others; about 1.8% of the full set was active somewhere.

What do the screens show for `O=C(O)c1cc(-c2ccc(/C=c3\sc4nc5ccc(Br)cc5n4c3=O)o2)ccc1Cl`?
Efflux pump inh: 1.6*; SUMO Mot1 rescue: -25

What do the screens show for `CC(=O)OCCCNc1cc(Sc2ccc(Cl)cc2)c2nonc2c1[N+](=O)[O-]`?
Efflux pump inh: 0; SUMO Mot1 rescue: 68

How did COCC(=O)N1CCCC(CNS(=O)(=O)c2ccc(OC)cc2)C1 (stereo not given) do in these assays?
Efflux pump inh: 0; SUMO Mot1 rescue: 670*

How did CCOC(=O)C1CCN(C(=O)c2cccc(NC3=NC4CS(=O)(=O)CC4S3)c2)CC1 (stereo not given) do in these assays?
Efflux pump inh: 0; Statin myotox sup: 14; SUMO Mot1 rescue: -7; Cneo AK release: -1

How did C[C@@H]1CCCCO[C@@H](CN(C)Cc2ccncc2)[C@@H](C)CN([C@@H](C)CO)C(=O)c2cc(NC(=O)Nc3cccc4ccccc34)ccc2O1 do in these assays?
Cneo AK release: 1

Results for O=C(Cn1cnc2c(OCc3ccccc3)ncnc21)NCCc1c[nH]c2ccccc12 ?
Efflux pump inh: 0; Statin myotox sup: 1; Cneo AK release: -1

What do the screens show for `Cc1c2cnn(-c3ccccc3)c(=O)c2c(C)n1CCCC(=O)N1CCN(c2ncccn2)CC1`?
Cneo AK release: 4

What do the screens show for `CN(C)Cc1csc(NC(=O)Nc2ccccc2-c2ccccc2)n1`?
Statin myotox sup: 0; Cneo AK release: 3

What do the screens show for `CC=Cc1ccc2n(c1=O)C[C@@H]1[C@@H](CO)[C@H](C(=O)NC3CCCC3)N(CC3CCCCC3)[C@H]21` (mixture of isomers)?
Statin myotox sup: 22; Cneo AK release: -5

What do the screens show for `CCC(c1nnc(SCC(=O)Nc2ccc(C(=O)N(C)C)cc2)n1Cc1ccccc1)N(C)C` (stereo not given)?
Efflux pump inh: 0; SUMO Mot1 rescue: -10; Cneo AK release: -3

How did CCc1ccc2[nH]c(=O)c(CN(Cc3ccccc3OC)Cc3nnnn3Cc3ccco3)cc2c1 do in these assays?
Efflux pump inh: 0; Statin myotox sup: 100*; SUMO Mot1 rescue: 16; Cneo AK release: -1

Results for Oc1ccc(N=Nc2ccccc2)o1 ?
Efflux pump inh: 0; Statin myotox sup: -12; SUMO Mot1 rescue: 313*; Cneo AK release: 5

How did CCCCCn1c(N2CCC(C(N)=O)CC2)nc2c1c(=O)[nH]c(=O)n2C do in these assays?
Efflux pump inh: 0; Statin myotox sup: 107*; Cneo AK release: 3

What do the screens show for `CCCCNC(=O)C1Cc2cc(S(=O)(=O)N3CCCC3)ccc2N1C(C)=O` (stereo not given)?
Efflux pump inh: 0; Statin myotox sup: -4; SUMO Mot1 rescue: 140; Cneo AK release: 1

What do the screens show for `COc1ccc([C@@H]2C(C#N)=C(N)S[C@@H](c3ccccc3)[C@@H]2[N+](=O)[O-])cc1`?
Efflux pump inh: 0; SUMO Mot1 rescue: 38; Cneo AK release: 1

How did CCN(CC)S(=O)(=O)c1ccc2oc(C(=O)NC3CCCc4ccccc43)c(C)c2c1 (stereo not given) do in these assays?
Efflux pump inh: 0; Statin myotox sup: -4; SUMO Mot1 rescue: 63; Cneo AK release: 2

Results for COC(=O)c1cc(Br)c(=O)n(CCN2CCOCC2)c1 ?
Efflux pump inh: 0; Statin myotox sup: 104*; SUMO Mot1 rescue: 14; Cneo AK release: -3

How did Cc1ccc(-c2noc(COc3ccccc3C)n2)cc1 do in these assays?
Efflux pump inh: 0; Cneo AK release: 0

Results for O=C(Nc1ccccc1C(=O)NC(Cc1ccccc1)C(=O)NC1CCCCCC1)c1ccccc1 (stereo not given) ?
Efflux pump inh: 0; Statin myotox sup: 119*; SUMO Mot1 rescue: -11; Cneo AK release: 0

What do the screens show for `O=C(Nc1ccc(N2CCOCC2)cc1)c1cc(F)c(F)cc1Cl`?
Efflux pump inh: 1; SUMO Mot1 rescue: 5; Cneo AK release: -1

Results for C[C@@H]1CN([C@@H](C)CO)C(=O)c2cc(NS(=O)(=O)c3cn(C)cn3)ccc2O[C@@H]1CN(C)C(=O)Nc1cccc2ccccc12 ?
Statin myotox sup: 27; Cneo AK release: 90*

Results for O=c1cc(/C=C/c2ccccc2)oc2ccccc12 ?
Efflux pump inh: 0; Statin myotox sup: 138*; SUMO Mot1 rescue: -5; Cneo AK release: -1

What do the screens show for `CCn1ncc(C2=NOC(C(=O)Nc3c(C)nn(Cc4ccc(F)cc4)c3C)C2)c1C` (stereo not given)?
Efflux pump inh: 0; Statin myotox sup: -3; SUMO Mot1 rescue: 143; Cneo AK release: 0

Results for COc1cccc(CC(NC(C)=O)C(=O)NC2CCN(c3nc(C)cc(C)c3C#N)CC2)c1 (stereo not given) ?
Efflux pump inh: 0; Statin myotox sup: 118*; SUMO Mot1 rescue: 14; Cneo AK release: -1

Results for CCOc1ccc(N=c2oc3cc(O)ccc3cc2C(=O)NCC2CCCO2)cc1 (stereo not given) ?
Efflux pump inh: 0; Statin myotox sup: -1; SUMO Mot1 rescue: 357*; Cneo AK release: -3

How did O=C(CN(Cc1ccco1)C(=O)CNS(=O)(=O)c1ccc(F)cc1)NCc1ccccc1 do in these assays?
Efflux pump inh: 0; Statin myotox sup: 6; SUMO Mot1 rescue: 298*; Cneo AK release: 0

Results for CCS(=O)(=O)N1CCN(CC2CC3C=CC2C3)CC1 (stereo not given) ?
Efflux pump inh: 0; Statin myotox sup: 0; SUMO Mot1 rescue: 349*; Cneo AK release: -1

What do the screens show for `CC1CCCN(CCCNC(=O)c2ccc(NC(=O)C3=CSCCO3)cc2)C1` (stereo not given)?
Efflux pump inh: 0; Statin myotox sup: 19; SUMO Mot1 rescue: 101; Cneo AK release: 4

Results for COc1ccc2[nH]c(O)c(N=NC(=N)N)c2c1 ?
Efflux pump inh: 1; SUMO Mot1 rescue: 25

What do the screens show for `O=C(CC(=O)c1ccccc1)c1ccccc1`?
Statin myotox sup: -2; Cneo AK release: -1

How did COC(=O)c1[nH]c2ccc(C)cc2c1NC(=O)CN1CCN(C(=O)c2ccccc2)CC1 do in these assays?
Efflux pump inh: 0; Statin myotox sup: 96*; SUMO Mot1 rescue: -5; Cneo AK release: 1

What do the screens show for `CN(C)CC#CCCCCCCC#CCN(C)C`?
Efflux pump inh: 0; SUMO Mot1 rescue: 996*

How did CCOc1ccc(Oc2ccccc2NC(=O)CCNC(C)=O)cc1 do in these assays?
Efflux pump inh: 0; Statin myotox sup: -2; SUMO Mot1 rescue: 20; Cneo AK release: 0

How did COc1ccc(Cl)cc1C(=O)n1nc(C)cc1C do in these assays?
Efflux pump inh: 0; Statin myotox sup: 107*; SUMO Mot1 rescue: 220; Cneo AK release: 13

How did CCC(=O)Nc1ccc2c(c1)OC[C@H](C)N(C(=O)c1ccc(F)cc1)C[C@@H](C)[C@@H](OC)CN(C)C2=O do in these assays?
Statin myotox sup: -14; Cneo AK release: 92*

What do the screens show for `CCOC(=O)c1cc2c(nc1NC(=S)NCc1ccccc1)CCCC2`?
Efflux pump inh: 0; SUMO Mot1 rescue: 1

What do the screens show for `Cc1ccc(S(=O)(=O)N2C(=O)C(C)SC2=Nc2ccccc2)cc1` (stereo not given)?
Efflux pump inh: 0; SUMO Mot1 rescue: 131; Cneo AK release: 6
